Data reported in BindingDB's records for doi:10.1021/jm00074a030 (Wellcome Research Laboratories, 1993).

Target: Thymidylate synthase (Homo sapiens, UniProt P04818)
Assay: Inhibition of purified human thymidylate synthase (TS) isolated from an Escherichia coli harboring a plasmid with thy A gene cloned from SV40 transformed human fibroblast cells
Summary of the method: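 Purified recombinant human TS, expressed in E. coli from a thyA gene cloned from SV40-transformed human fibroblasts. Inhibition was measured by a modified tritium-release assay. Ki was estimated by treating compounds as tight-binding noncompetitive inhibitors.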

Thymidylate synthase, sequence (P04818 whole entry): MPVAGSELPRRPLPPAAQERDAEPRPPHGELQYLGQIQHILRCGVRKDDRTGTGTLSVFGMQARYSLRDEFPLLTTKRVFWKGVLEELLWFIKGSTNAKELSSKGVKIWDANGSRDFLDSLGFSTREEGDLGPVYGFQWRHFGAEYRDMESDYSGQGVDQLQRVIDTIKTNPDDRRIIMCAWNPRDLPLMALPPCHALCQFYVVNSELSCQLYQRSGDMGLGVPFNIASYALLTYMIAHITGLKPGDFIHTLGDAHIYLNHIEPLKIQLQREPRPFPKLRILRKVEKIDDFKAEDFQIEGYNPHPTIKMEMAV

SMILES | Ki
Nc1nc(O)c2c(ccc3ccc(Br)cc32)n1 | 20 nM
Nc1nc2ccc3cc(S(=O)(=O)Nc4ccc(C(=O)N[C@@H](CCC(=O)O)C(=O)O)cc4)c(Br)cc3c2c(=O)[nH]1 | 16400 nM
Nc1nc(O)c2c(ccc3ccc(NS(=O)(=O)c4ccc(C(=O)N[C@@H](CCC(=O)O)C(=O)O)cc4)cc32)n1 | 100 nM
